Experimental data published in ChEMBL document CHEMBL2401645, “Bivalent ligands that target μ opioid (MOP) and cannabinoid1 (CB1) receptors are potent analgesics devoid of tolerance” (2013).
The source made the active and inactive calls. The calls are words filed in the database; no cut-off is given here.

Key:
[1] = tested on: Mus musculus; assay: Antinociceptive activity in ICR-CD1 mouse at 2500 pmol administered intrathecally by radiant heat tail flick test; assay type: functional
[2] = target: Cannabinoid receptor 1/Mu-type opioid receptor (Homo sapiens) (UniProt P21554+P35372); assay: Induction of human MOPR/CB1receptor internalization transiently expressed in HEK293 cells at 1 uM after 30 mins by immunofluorescence assay; assay type: cell-based
In short: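 HEK-293 cells were transiently transfected with human MOP and CB1 cDNA (16 μg per 2 million cells) and seeded into chamber slides 24 h later. After a further 24 h, cells were exposed to ligand (1 μM) for 30 min. They were then fixed in 4% paraformaldehyde and incubated overnight at 4°C with MOP- and CB1-selective primary antibodies. Fluorescent secondaries (red MOP, green CB1) were applied, and receptor location was imaged by confocal microscopy.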

[3] = tested on: Mus musculus; assay: Antinociceptive activity in ICR-CD1 mouse at 2500 pmol, icv by radiant heat tail flick test; assay type: functional
[4] = tested on: Mus musculus; assay: Antinociceptive activity in ICR-CD1 mouse at 250 pmol administered intrathecally by radiant heat tail flick test; assay type: functional
[5] = tested on: Mus musculus; assay: Antinociceptive activity in ICR-CD1 mouse at 250 pmol, icv by radiant heat tail flick test; assay type: functional
[6] = tested on: Mus musculus; assay: Reduction in tolerance acquisition in ICR-CD1 mouse assessed as compound antinociception effect at 125 to 2500 pmol, icv administered on day 1 and repeated on day 2 measured on day 1 by radiant heat tail flick test; assay type: functional; set-up: scale not given: the % may be the effect or the level left
In short: (§1)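 Tolerance test in male ICR-CD1 mice given i.c.v. The highest dose of the day-1 dose-response curve is given on day 1 and repeated 24 h later in the same mice. Radiant-heat tail-flick %MPE is recorded each day, and mice with no significant day-to-day difference are classed as not tolerant.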

[7] = tested on: Mus musculus; assay: Ratio of ED50 for antinociception activity in icv dosed ICR-CD1 mouse to ED50 for antinociception activity in intrathecally dosed ICR-CD1 mouse by radiant heat tail flick test; assay type: functional
In short: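 ED50 values (pmol/mouse) come from radiant-heat tail-flick dose-response curves in male ICR-CD1 mice after i.c.v. or i.t. injection, with %MPE read-out and at least three groups of 8–10 mice per curve. The ratio is i.c.v. ED50 divided by i.t. ED50.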

[8] = tested on: Mus musculus; assay: Reduction in tolerance acquisition in ICR-CD1 mouse assessed as compound antinociception effect at 125 to 2500 pmol intrathecally administered on day 1 and repeated on day 2 measured on day 2 by radiant heat tail flick test; assay type: functional; set-up: scale not given: the % may be the effect or the level left
[9] = tested on: Mus musculus; assay: Antinociceptive activity against icv dosed ICR-CD1 mouse by radiant heat tail flick test; assay type: functional
In short: (§2)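 Male ICR-CD1 mice (17–25 g), single i.c.v. or i.t. injection; tail-flick latency to radiant heat. Antinociception as %MPE = (Test − Control)/(10 − Control) × 100. Dose-response curves from at least three groups of 8–10 mice, each mouse used once; ED50 with 95% C.I. in pmol/mouse.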

[10] = tested on: Mus musculus; assay: Reduction in tolerance acquisition in ICR-CD1 mouse assessed as compound antinociception effect at 125 to 2500 pmol, icv administered on day 1 and repeated on day 2 measured on day 2 by radiant heat tail flick test; assay type: functional; set-up: scale not given: the % may be the effect or the level left; in short: as §1
[11] = tested on: Mus musculus; assay: Reduction in tolerance acquisition in ICR-CD1 mouse assessed as compound antinociception effect at 125 to 2500 pmol intrathecally administered on day 1 and repeated on day 2 measured on day 1 by radiant heat tail flick test; assay type: functional; set-up: scale not given: the % may be the effect or the level left
[12] = tested on: Mus musculus; assay: Antinociceptive activity against intrathecally dosed ICR-CD1 mouse by radiant heat tail flick test; assay type: functional; in short: as §2
[13] = tested on: Mus musculus; assay: Reduction in tolerance acquisition in ICR-CD1 mouse assessed as compound antinociception effect at 125 to 2500 pmol, icv administered on day 1 measured after 24 hrs by radiant heat tail flick test; assay type: functional; set-up: scale not given: the % may be the effect or the level left
[14] = tested on: Mus musculus; assay: Reduction in tolerance acquisition in ICR-CD1 mouse assessed as compound antinociception effect at 125 to 2500 pmol, icv administered on day 1 and repeated after 48 hrs measured on day 3 by radiant heat tail flick test; assay type: functional; set-up: scale not given: the % may be the effect or the level left

Structure (SMILES)	Activity [1]	Activity [2]	Activity [3]	Activity [4] [%]	Activity [5] [%]	Activity [6] [%]	Ratio ED50 [7]	Activity [8] [%]	ED50 [9] [pmol]	Activity [10] [%]	Activity [11] [%]	ED50 [12] [pmol]	Activity [13] [%]	Activity [14] [%]
CNC(=O)COCC(=O)NCCCCNC(=O)COCC(=O)N1CCC(NC(=O)c2nn(-c3ccc(Cl)cc3Cl)c(-c3ccc(Cl)cc3)c2C)CC1	20%	inactive	20%	20	20									
Cc1c(C(=O)NC2CCN(C(=O)COCC(=O)NCCCCCCNC(=O)COCC(=O)N[C@H]3CC[C@@]4(O)[C@H]5Cc6ccc(O)c7c6[C@@]4(CCN5C)[C@H]3O7)CC2)nn(-c2ccc(Cl)cc2Cl)c1-c1ccc(Cl)cc1		Active				95.43	9.86	79.58	189	86.33	78.51	19		
Cc1c(C(=O)NC2CCN(C(=O)COCC(=O)NCCCCCCCNC(=O)COCC(=O)N[C@H]3CC[C@@]4(O)[C@H]5Cc6ccc(O)c7c6[C@@]4(CCN5C)[C@H]3O7)CC2)nn(-c2ccc(Cl)cc2Cl)c1-c1ccc(Cl)cc1		inactive				89.75	1.8	87.91	9		92.2	5	47	72.81
CNC(=O)COCC(=O)NCCCCCNC(=O)COCC(=O)N[C@H]1CC[C@@]2(O)[C@H]3Cc4ccc(O)c5c4[C@@]2(CCN3C)[C@H]1O5		Active				82.15	1.01	39.54	108	24.14	75.98	106		
Cc1c(C(=O)NC2CCN(C(=O)COCC(=O)N[C@H]3CC[C@@]4(O)[C@H]5Cc6ccc(O)c7c6[C@@]4(CCN5C)[C@H]3O7)CC2)nn(-c2ccc(Cl)cc2Cl)c1-c1ccc(Cl)cc1		Active				77.72	19.48	73.41	523	63.7	81.72	27		
Cc1c(C(=O)NC2CCN(C(=O)COCC(=O)NCCNC(=O)COCC(=O)N[C@H]3CC[C@@]4(O)[C@H]5Cc6ccc(O)c7c6[C@@]4(CCN5C)[C@H]3O7)CC2)nn(-c2ccc(Cl)cc2Cl)c1-c1ccc(Cl)cc1		Active				83.47	1.31	72.5	55	66.99	98.33	42		
Cc1c(C(=O)NN2CCCCC2)nn(-c2ccc(Cl)cc2Cl)c1-c1ccc(Cl)cc1	inactive		inactive											
Cc1c(C(=O)NC2CCN(C(=O)N[C@H]3CC[C@@]4(O)[C@H]5Cc6ccc(O)c7c6[C@@]4(CCN5C)[C@H]3O7)CC2)nn(-c2ccc(Cl)cc2Cl)c1-c1ccc(Cl)cc1						64.27	2.18	66.01	1219	33.85	73.55	559		
